The target in series [1] is Serine/threonine-protein kinase PLK2 (Homo sapiens) (UniProt Q9NYY3). The experiment in a line: Binding affinity to PlK2-PBD (unknown origin) using 5-carboxyfluorescein-Ahx-GPMQTS-pT-PKNG as substrate measured after 30 min by fluorescence polarization assay. The essentials:
(§1)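 Competitive fluorescence polarization. E. coli-purified PBD used at its EC85 with 10 nM (final) 5-carboxyfluorescein-labelled phosphopeptide: GPMQTS-pT-PKNG probe for Plk2, GPLATS-pT-PKNG probe for Plk3. Buffer was 10 mM Tris-Cl pH 8.0, 1 mM EDTA, 50 mM NaCl, 0.01% NP-40, with test peptide over a concentration range. Polarization read 30 min after mixing. Three independent experiments.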
(Polarisation of emitted light reports the rotation of a fluorescent probe.)

Another series deals with HeLa. Nature of the series: Antiproliferative activity against human HeLa cell assessed as viable cells measured after 2 days by MTS assay. Format: functional, cell-based. Particulars: time 2.0 day. Put shortly:
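HeLa cells, asynchronously growing, seeded at 2000 cells/100 μL in triplicate. Compound added for 24 h, then medium replaced and compound given for another 24 h (48 h continuous). MTS reagent added for 1–4 h at 37 °C, 5% CO2. Absorbance read at 490 nm. Three independent experiments, mean relative signal with s.d.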

In series [2] the target is Serine/threonine-protein kinase PLK3 (Homo sapiens) (UniProt Q9H4B4). Nature of the series: Binding affinity to PlK3-PBD (unknown origin) using 5-carboxyfluorescein-Ahx-GPLATS-pT-PKNG as substrate measured after 30 min by fluorescence polarization assay. The essentials:
as §1

Series [3] is described as follows: Drug uptake in Wistar rat administered iv measured after 5 to 30 mins by PET imaging analysis. Format: ADME, organism-based. Particulars: in vivo, time 5-30 min.

The source made the active and inactive calls. The rule behind the calls is not given here. Where a SMILES comes first, the peptide text is derived from it. [ ]: non-standard residue; d: D form. pT = C[C@@H](OP(=O)(O)O)[C@H](N)C(=O)O

Serine/threonine-protein kinase PLK3 (Homo sapiens), sequence (Q9H4B4 whole entry, looked up): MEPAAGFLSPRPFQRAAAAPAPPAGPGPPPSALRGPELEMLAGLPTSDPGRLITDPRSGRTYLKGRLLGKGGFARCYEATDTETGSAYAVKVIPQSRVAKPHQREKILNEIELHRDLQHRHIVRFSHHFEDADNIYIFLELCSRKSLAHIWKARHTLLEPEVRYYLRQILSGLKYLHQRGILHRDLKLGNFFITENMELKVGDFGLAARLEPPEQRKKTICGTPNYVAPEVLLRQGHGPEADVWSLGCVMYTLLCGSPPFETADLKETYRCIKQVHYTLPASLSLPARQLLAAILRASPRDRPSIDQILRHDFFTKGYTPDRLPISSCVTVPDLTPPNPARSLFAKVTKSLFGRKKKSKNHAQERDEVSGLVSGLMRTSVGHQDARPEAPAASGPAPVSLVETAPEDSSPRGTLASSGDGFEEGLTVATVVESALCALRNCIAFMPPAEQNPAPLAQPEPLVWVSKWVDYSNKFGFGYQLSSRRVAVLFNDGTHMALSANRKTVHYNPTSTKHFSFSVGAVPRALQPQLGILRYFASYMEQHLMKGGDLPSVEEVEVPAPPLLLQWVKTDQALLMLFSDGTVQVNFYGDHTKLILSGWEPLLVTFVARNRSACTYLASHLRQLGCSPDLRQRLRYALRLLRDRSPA
Serine/threonine-protein kinase PLK2 (Homo sapiens), sequence (Q9NYY3 whole entry, looked up): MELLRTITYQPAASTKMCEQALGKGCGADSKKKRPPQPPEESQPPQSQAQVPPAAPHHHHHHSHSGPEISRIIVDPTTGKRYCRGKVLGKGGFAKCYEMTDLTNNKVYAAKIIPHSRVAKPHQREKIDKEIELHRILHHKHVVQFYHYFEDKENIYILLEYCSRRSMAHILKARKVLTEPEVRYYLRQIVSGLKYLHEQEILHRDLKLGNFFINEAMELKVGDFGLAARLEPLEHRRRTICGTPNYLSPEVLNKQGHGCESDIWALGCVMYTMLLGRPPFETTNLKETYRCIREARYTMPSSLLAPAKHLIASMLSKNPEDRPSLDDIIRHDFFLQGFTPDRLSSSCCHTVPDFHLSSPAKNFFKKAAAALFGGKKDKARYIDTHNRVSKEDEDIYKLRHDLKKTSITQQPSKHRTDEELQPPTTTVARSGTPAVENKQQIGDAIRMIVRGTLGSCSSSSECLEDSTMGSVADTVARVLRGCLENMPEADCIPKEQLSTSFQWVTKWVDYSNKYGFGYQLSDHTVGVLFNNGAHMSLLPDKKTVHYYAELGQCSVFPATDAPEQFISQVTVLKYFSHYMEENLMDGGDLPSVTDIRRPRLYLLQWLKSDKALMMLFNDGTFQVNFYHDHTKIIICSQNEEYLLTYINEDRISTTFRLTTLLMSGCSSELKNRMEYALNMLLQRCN

With `COC(=O)[C@H](CC(C)C)NC(=O)[C@@H]1CC[C@H]2OCCNC(=O)CC[C@H](NC(=O)c3cc(OCC(C)C)cc(OCC(C)C)c3)C(=O)N[C@@H](CO)C(=O)N[C@@H]([C@@H](C)OP(=O)(O)O)C(=O)N21`, the result in series [1] and in series [2] was inactive. In the series with HeLa, the outcome was Active.

Take `COC(=O)[C@H](CC(C)C)NC(=O)[C@@H]1CCCN1C(=O)[C@@H](NC(=O)[C@H](CO)NC(=O)[C@H](CCC(N)=O)NC(=O)[C@H](CCSC)NC(=O)[C@@H]1CCCN1)[C@@H](C)OP(=O)(O)O` (H-PMQS[pT]PL-OMe): the Drug uptake result in series [3] was “Not Active”.

These data come from ChEMBL document CHEMBL5042523, “Novel Macrocyclic Peptidomimetics Targeting the Polo-Box Domain of Polo-Like Kinase 1” (J Med Chem, 2022).
